Compound activity deposited in PubChem by several laboratories.
NR2E3 ag-1 – NR2E3 agonists in two-hybrid cells, primary screen, cell-based, luminescence, CHO-S, Gal4-NCOR/VP16-NR2E3 | Photoreceptor-specific nuclear receptor (Homo sapiens), Q9Y5X4 | luciferase | hit rate 0.35% among 360,000 | inhibition of corepressor binding, % at 3.98 µM;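 active = inhibition above the mean of all tested compounds plus 3 SD, cut at about 70% in these data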;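 also: 0% = DMSO with NR2E3 transfected cells and 100% = cells lacking NR2E3 construct; higher means lower luciferase signal from less NR2E3 corepressor binding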
Target sequence (Q9Y5X4 whole entry, looked up, the tested form may be a part): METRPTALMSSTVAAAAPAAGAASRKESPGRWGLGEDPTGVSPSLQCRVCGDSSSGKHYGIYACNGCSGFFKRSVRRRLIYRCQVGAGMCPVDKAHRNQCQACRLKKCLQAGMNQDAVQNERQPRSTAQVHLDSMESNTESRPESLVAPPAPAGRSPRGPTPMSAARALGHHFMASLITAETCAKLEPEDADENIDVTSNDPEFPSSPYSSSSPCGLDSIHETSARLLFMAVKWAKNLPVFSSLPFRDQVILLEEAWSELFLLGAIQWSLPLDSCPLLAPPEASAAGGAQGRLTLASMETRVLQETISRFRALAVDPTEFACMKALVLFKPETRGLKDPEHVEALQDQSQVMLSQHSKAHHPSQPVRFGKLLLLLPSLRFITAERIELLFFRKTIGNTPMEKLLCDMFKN
CHT allo act – CHT positive allosteric modulators, primary screen, cell-based, membrane potential dye, choline EC20; High affinity choline transporter 1 (Homo sapiens), Q9GZV3; CHT-expressing cells; hits give high values; LV-AA mutant CHT in HEK293 cells; B-score at 10 µM; hit rate 0.49% among 310,000; AID 488977, 2010;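 active = initial fluorescence not abnormally high and integrated response B-score, plate-corrected, over 3 SD above library mean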
NR2E3 ag-2 – inhibitors of NR2E3-RetCOR corepressor binding, primary screen, NR2E3 agonist project, biochemical, TR-FRET, GST-NR2E3, biotin-RetCOR. Photoreceptor-specific nuclear receptor (Homo sapiens), Q9Y5X4. 1536-well. inhibition of corepressor binding, % at 4.78 µM. hit rate 0.12% among 320,000;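 active = percent inhibition above the cutoff of mean plus 3 SD of all tested compounds, set per screening campaign, cut at about 20% in these data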;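 also: 0% = DMSO wells and 100% = biotin wells as full block of FRET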
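Format: 1536-well format; test system: GST-NR2E3 and biotin-RetCOR proteins; read-out basis: percent inhibition of TR-FRET ratio; timing: 5 h incubation at 4 °C; detection: time-resolved FRET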
CHT block – inhibitors of human choline transporter CHT | High affinity choline transporter 1 (Homo sapiens), Q9GZV3 | CHT-expressing cells, membrane potential dye, choline response; hits give low values | B-score at 10 µM | hit rate 0.86% among 310,000;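 active = B-score over 3 SD under the library average, and starting fluorescence ratio not unusually high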;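 also: choline stimulus applied at its EC90 after an EC20 pre-addition; B-score computed on integrated fluorescence ratio after choline addition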
GalR3 antag – GalR3 antagonists in HEK293 cells, primary screen, cell-based, fluorescence readout. HEK293 GalR3-CNG cAMP membrane potential fluorescence; galR3 body fused to GalR1 C-terminus. inhibition, % at 3 µM. hit rate 0.44% among 360,000. AID 651719, 2012;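 active = inhibition above the screen-wide average plus 3 SD, cut at about 13% in these data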;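 also: forskolin and galanin both at EC90 stimulate the cells; cAMP rise reported by CNG channel membrane potential dye signal; 0% = forskolin plus galanin with DMSO and 100% = forskolin alone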
COUP-TFII inh – NR2F2 transcriptional activity inhibitors, primary screen, cell-based, luciferase reporter, HEK293T, luminescence; HEK293T NGFI-A luciferase reporter; inhibition, % at 8.6 µM; hit rate 0.7% among 370,000; AID 686940, 2013;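 active = inhibition above a per-plate cutoff, mean inhibition of test wells between control levels plus 3 SD, cut at about 38% in these data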;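 also: cells cotransfected with COUP-TFII expression vector driving the NGFI-A reporter; 0% = median of COUP-TF2 test wells and 100% = reporter-only cells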
VP16 Luc counter – Gal4-VP16 luciferase reporter inhibitors, counter-screen for COUP-TFII antagonist project, cell-based, luminescence, HEK293 | shares compounds with COUP-TFII inh | inhibition, % at 8.5 µM | hit rate 25% among 2,500; in the data active = inhibition above about 13%
COUP-TFII conf – NR2F2 transcriptional activity inhibitors, confirmation, cell-based, luciferase reporter, HEK293, triplicate. shares compounds with COUP-TFII inh. HEK293 NGFI-A luciferase reporter, luminescence. inhibition, % at 8.5 µM. hit rate 45% among 2,500. AID 687008, 2013;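 active = mean inhibition over three repeats above a set limit taken from the earlier primary screen, cut at about 38% in these data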;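 also: 100% = cells given the luciferase reporter alone without the COUP-TF2 vector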
Numbers without * were called inactive; i = inactive; · = no result given; ! = not confirmed by another sample. Rows were chosen to be rich in hits. Some 2.3% of all compounds tested hit in one or more screens of this group.

SMILES	NR2E3 ag-1	CHT allo act	NR2E3 ag-2	CHT block	GalR3 antag	COUP-TFII inh	VP16 Luc counter	COUP-TFII conf
CSc1ccc(CN2CCN(C3CCCC3)C(CCO)C2)cc1 (stereo not given)	16	i	-2	i	-6	-21	·	·
Fc1ccc(CN2CCN(c3ncnc4scc(-c5ccc(F)cc5)c34)CC2)cc1	-34	i	2	i	-8	14	·	·
Cc1ncccc1C(=O)N1CCCC(c2cc(C(=O)Nc3ccc(C(C)(C)C)cc3)no2)C1 (stereo not given)	17	·	·	·	-6	40*	-11	-5
CC(C)c1ccc(CC(=O)N2CCC2(C)C(=O)Nc2cnc3ccccc3c2)cc1 (stereo not given)	20	·	·	·	-9	45*	-3	11
O=C(c1ccc(Cl)c(Cl)c1)N1CCN(c2ccnc3cc(Cl)ccc23)CC1	·	·	·	·	·	54*	10	22
CCOc1cc(/C=C2\CN(C)C/C(=C\c3ccc(O)c(OCC)c3)C2=O)ccc1O	1	i	0	i	-7	78*	57*	82*
O=C(NCCN1CCC(n2c(=O)[nH]c3ccccc32)CC1)c1ccc(C(F)(F)F)cc1C(F)(F)F	21	·	·	·	-9	44*	4	19
O=C(NCc1cccc(Cl)c1)c1cccc2c(-c3cccnc3)coc12	46	·	·	·	-4	42*	-2	4
CCCCCCCCN1C(=O)[C@@H](CC(=O)NCc2cccc3ccccc23)C[C@@]2(C(=O)OC)C1=C[C@H](COCc1ccccc1)O[C@@H]2C	·	·	·	·	·	3	·	·
O=C(Nc1nc(-c2ccc(S(=O)(=O)N3CCOCC3)cc2)cs1)c1ccccc1	17	i	0	i	-5	68*	18*!	38*
CSc1ccc(C(O)c2ncc(-c3cccc(F)c3)[nH]2)cc1 (stereo not given)	-3	·	·	·	-5	-10	·	·
Cc1nc(NCc2ccccn2)c2ccccc2n1	37	i	2	i	0	43*	0	22
CC(=Cc1ccccc1)C=C1SC(=S)N(CCCC(=O)Nc2ccc(C(=O)O)cc2)C1=O	7	·	·	·	-6	0	·	·
CC(=O)[C@@]1(O)Cc2c(O)c3c(c(O)c2[C@H](O[C@H]2C[C@H](N)[C@H](O)[C@H](C)O2)C1)C(=O)c1ccccc1C3=O	14	·	·	·	-6	58*	10	38*
Cc1csc(CNc2ncnc3ccc(-c4ccoc4)cc23)c1	-90	·	2	·	-2	40*	8	32
Nc1nc(Cl)nc2c1ncn2C1OCC(O)C(O)C1O (stereo not given)	26	·	·	·	-3	-6	·	·
CCn1c(=O)cc(OCC(=O)Nc2ccc(C)cn2)c2ccccc21	5	i	-4	i	-6	-19	·	·
O=c1c2ccccc2nc(/C=C/c2cccnc2)n1CCc1ccccc1	-19	i	4	i	1	44*	-6	4
Cc1cc(C)c2c(N)c(C(=O)Nc3ncc(C)s3)sc2n1	43	i	1	i	8	74*	35*	67*
COc1ccc(CNC(=O)C2CCN(C(=O)c3ccc(F)cc3)CC2)cc1OC	11	·	-1	·	-4	3	·	·
C#CCNC(=O)C[C@H]1C[C@@]2(C(=O)OC)C(=C[C@H](C(C)(C)C)O[C@@H]2C)N(Cc2ccc(Cl)cc2Cl)C1=O	·	·	·	·	·	-5	·	·
Cc1nc(Nc2ncc(C(=O)Nc3c(C)cccc3Cl)s2)cc(N2CCN(CCO)CC2)n1	·	·	·	·	·	39*	3	18
COC(=O)[C@H]1C[C@@]2(C)c3ccccc3N(S(=O)(=O)c3ccccc3)[C@H]2N1	·	·	·	·	·	-7	·	·
COc1ccc(-c2cn(-c3ccc(C)c(C)c3)c(=S)[nH]2)cc1OC	-39	i	-1	i	-10	-1	·	·
